ChEMBL document CHEMBL1949606, “Carbonic anhydrase VII is S-glutathionylated without loss of catalytic activity and affinity for sulfonamide inhibitors” (Bioorg Med Chem Lett, 2012)

Experiments:
Homo sapiens [1] = species: Homo sapiens; experiment: Activity of human recombinant carbonic anhydrase 7 C183S/C217S mutant
Homo sapiens [2] = species: Homo sapiens; experiment: Ratio of Kcat to Km for human recombinant carbonic anhydrase 7 C183S/C217S mutant
[3] = Inhibition of human recombinant carbonic anhydrase 7 C183S/C217S mutant using carbon-dioxide as substrate preincubated for 10 mins prior to substrate addition by […]
Outline: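 Stopped-flow CO2 hydration by Khalifah's method: 0.2 mM phenol red read at 557 nm, 10 mM HEPES pH 7.5, 0.1 M Na2SO4, CO2 1.7–17 mM, initial rates over 10–100 s. Enzyme preincubated 10 min at room temperature with at least 7 inhibitor concentrations, from 10 mM DMSO-water stock diluted down to 1 nM. Triplicates; Ki by non-linear least-squares fitting.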

[4] = Inhibition of human recombinant carbonic anhydrase 7 C183S/C217S mutant hydrolysis activity using 4-nitrophenyl acetate as substrate preincubated for 10 mins prior to substrate addition by […]
Outline: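 Esterase assay with 4-nitrophenyl acetate dissolved in acetonitrile (final MeCN 5%). Buffer: 10 mM HEPES/10 mM Tris pH 7.4 with 0.1 M Na2SO4; enzyme 0.10–5.0 µM. […] Spontaneous hydrolysis subtracted.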

[5] = Inhibition of human recombinant carbonic anhydrase 7 C183S/C217S mutant phosphatase activity using 4-nitrophenyl phosphate as substrate preincubated for 10 mins prior to substrate addition by […]
Outline: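 Phosphatase assay with 4-nitrophenyl phosphate at 0.08–5 mM, 25 °C, 4-nitrophenol release read at 405 nm. Buffer: 10 mM HEPES/10 mM Tris pH 7.4 with 0.1 M Na2SO4. Spontaneous hydrolysis subtracted.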

[6] = substrate: O=[N+]([O-])c1ccc(OP(=O)(O)O)cc1; experiment: (§1) Activity of S-glutathionylated form of human recombinant carbonic anhydrase 7
[7] = substrate: CC(=O)Oc1ccc([N+](=O)[O-])cc1; experiment: as §1
[8] = substrate: O=[N+]([O-])c1ccc(OP(=O)(O)O)cc1; experiment: Ratio of Kcat to Km for S-glutathionylated form of human recombinant carbonic anhydrase 7
[9] = substrate: O=[N+]([O-])c1ccc(OP(=O)(O)O)cc1; experiment: Ratio of Kcat to Km for human recombinant carbonic anhydrase 7
[10] = substrate: O=[N+]([O-])c1ccc(OP(=O)(O)O)cc1; experiment: (§2) Activity of human recombinant carbonic anhydrase 7
[11] = substrate: CC(=O)Oc1ccc([N+](=O)[O-])cc1; experiment: as §2
[12] = substrate: O=[N+]([O-])c1ccc(OP(=O)(O)O)cc1; experiment: (§3) Ratio of Kcat to Km for human recombinant carbonic anhydrase 3
[13] = substrate: CC(=O)Oc1ccc([N+](=O)[O-])cc1; experiment: as §3
[14] = substrate: O=[N+]([O-])c1ccc(OP(=O)(O)O)cc1; experiment: (§4) Activity of human recombinant carbonic anhydrase 3
[15] = substrate: CC(=O)Oc1ccc([N+](=O)[O-])cc1; experiment: as §4

With `O=[N+]([O-])c1ccc(OP(=O)(O)O)cc1` as the molecule, how does the Km (Homo sapiens [1]) read?
Its Km is 2210 µM.

What about the kcat/Km (Homo sapiens [2]) of the same molecule?
Its kcat/Km is 3.03 ×10⁴ /M/s.

Which Km (Homo sapiens [1]) does the source give for `CC(=O)Oc1ccc([N+](=O)[O-])cc1` here?
The Km was 1060 µM.

Which Ki [3] does the source give for `CC(=O)Nc1nnc(S(N)(=O)=O)s1` [ACETAZOLAMIDE] here?
Its Ki is 3 nM.

And the IC50 [4]?
The IC50 was 170 nM.

And the IC50 [5]?
Its IC50 is 2910 nM.

B1: Carbonic anhydrase 7 (Homo sapiens), P43166 (protein)
chain: MTGHHGWGYGQDDGPSHWHKLYPIAQGDRQSPINIISSQAVYSPSLQPLELSYEACMSLSITNNGHSVQVDFNDSDDRTVVTGGPLEGPYRLKQFHFHWGKKHDVGSEHTVDGKSFPSELHLVHWNAKKYSTFGEAASAPDGLAVVGVFLETGDEHPSMNRLTDALYMVRFKGTKAQFSCFNPKCLLPASRHYWTYPGSLTTPPLSESVTWIVLREPICISERQMGKFRSLLFTSEDDERIHMVNNFRPPQPLKGRVVKASFRA
Which results are given for B1?
Km [6]: 970 µM; Km [7]: 500 µM; kcat/Km [8]: 3.04 ×10⁴ /M/s; kcat/Km [9]: 2.89 ×10⁴ /M/s; Km [10]: 1430 µM; Km [11]: 750 µM

B2: Carbonic anhydrase 3 (Homo sapiens), P07451 (protein)
chain: MAKEWGYASHNGPDHWHELFPNAKGENQSPVELHTKDIRHDPSLQPWSVSYDGGSAKTILNNGKTCRVVFDDTYDRSMLRGGPLPGPYRLRQFHLHWGSSDDHGSEHTVDGVKYAAELHLVHWNPKYNTFKEALKQRDGIAVIGIFLKIGHENGEFQIFLDALDKIKTKGKEAPFTKFDPSCLFPACRDYWTYQGSFTTPPCEECIVWLLLKEPMTVSSDQMAKLRSLLSSAENEPPVPLVSNWRPPQPINNRVVRASFK
Which results are given for B2?
kcat/Km [12]: 45.3 M⁻¹ s⁻¹; kcat/Km [13]: 139 M⁻¹ s⁻¹; Km [14]: 1340 µM; Km [15]: 1230 µM
